Measurements published in ChEMBL document CHEMBL1140640, “C-geranyl compounds from Paulownia tomentosa fruits” (J Nat Prod, 2007).

Tests used:
[1] = Cytotoxicity against rat WB344 cells at 25 uM after 24 hrs; assay type: cell-based; settings: wb344, 24 h
Method in brief: (§1)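 Neutral red uptake: cells in DMEM were grown ~24 h, then given compounds in DMSO for 24 h, then NR-containing medium ([…] as printed) for 3 h. Cells were PBS-washed, fixed 15 min in 0.5% formaldehyde/1% CaCl2, and dye extracted in 1% HOAc/50% EtOH with 20 min shaking. Read at A540 as % of DMSO control; mean of three independent measurements.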

[2] = Cytotoxicity against rat WB344 cells at 5 uM after 24 hrs; assay type: cell-based; settings: wb344, 24 h; method in brief: as §1
[3] = system: Radical scavenging activity; assay: Antioxidant activity assessed as DPPH radical scavenging activity at 10 uM by TEAC assay; assay type: functional
Method in brief: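 Test solutions of 10 µM in MeOH were mixed 0.2 mL to 1.8 mL with methanolic DPPH at 22 mg/L. Absorbance at 517 nm was read every minute for 5 min, then every 5 min up to 30 min. Activity was followed over time and expressed as Trolox equivalent antioxidant capacity (TEAC).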

[4] = Cytotoxicity against rat WB344 cells at 100 uM after 24 hrs; assay type: cell-based; settings: wb344, 24 h; method in brief: as §1
[5] = Cytotoxicity against rat WB344 cells after 24 hrs; assay type: cell-based; settings: WB344, 24 h
Method in brief: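 Epithelioid cells were cultured in DMEM ~24 h, exposed 24 h to DMSO-dissolved compounds, then to neutral red for 3 h. After formaldehyde/CaCl2 fixation, dye was extracted in acidified ethanol and read at 540 nm. Inhibition = (1 − T/C) × 100 against control OD540; IC50 taken from dose-response curves.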

| Structure (SMILES) | Activity [1] | Activity [2] | Trolox equivalent antioxidant capacity (TEAC) [3] | Activity [4] | IC50 [5] |
| --- | --- | --- | --- | --- | --- |
| COc1cc([C@@H]2CC(=O)c3c(cc(O)c(C/C=C(\C)CCC=C(C)C)c3O)O2)ccc1O | 73% | 100% | 0.8 | 2% | 30.2 µM |
| C=C(C)C(O)CC/C(C)=C/Cc1c(O)cc2c(c1O)C(=O)[C@H](O)[C@@H](c1ccc(O)c(OC)c1)O2 (stereo not given in full) | – | – | 2 | – | – |
| CC(C)=CCC/C(C)=C/Cc1c(O)cc2c(c1O)C(=O)C[C@@H](c1ccc(O)cc1)O2 [BONANNIONE A] | 95% | 97% | 0.4 | 9% | – |
| CC(C)=CCC/C(C)=C/Cc1c(O)cc2c(c1O)C(=O)C[C@@H](c1ccc(O)c(O)c1)O2 [NYMPHAEOL A] | 57% | 98% | 5.2 | 2% | 14.3 µM |
